{"data": "Assay results gathered from unrelated publications", "target": "Serine/threonine-protein kinase ULK2 (ULK2, Homo sapiens, UniProt Q8IYT8)", "One construct used (Q8IYT8 1-1036)": "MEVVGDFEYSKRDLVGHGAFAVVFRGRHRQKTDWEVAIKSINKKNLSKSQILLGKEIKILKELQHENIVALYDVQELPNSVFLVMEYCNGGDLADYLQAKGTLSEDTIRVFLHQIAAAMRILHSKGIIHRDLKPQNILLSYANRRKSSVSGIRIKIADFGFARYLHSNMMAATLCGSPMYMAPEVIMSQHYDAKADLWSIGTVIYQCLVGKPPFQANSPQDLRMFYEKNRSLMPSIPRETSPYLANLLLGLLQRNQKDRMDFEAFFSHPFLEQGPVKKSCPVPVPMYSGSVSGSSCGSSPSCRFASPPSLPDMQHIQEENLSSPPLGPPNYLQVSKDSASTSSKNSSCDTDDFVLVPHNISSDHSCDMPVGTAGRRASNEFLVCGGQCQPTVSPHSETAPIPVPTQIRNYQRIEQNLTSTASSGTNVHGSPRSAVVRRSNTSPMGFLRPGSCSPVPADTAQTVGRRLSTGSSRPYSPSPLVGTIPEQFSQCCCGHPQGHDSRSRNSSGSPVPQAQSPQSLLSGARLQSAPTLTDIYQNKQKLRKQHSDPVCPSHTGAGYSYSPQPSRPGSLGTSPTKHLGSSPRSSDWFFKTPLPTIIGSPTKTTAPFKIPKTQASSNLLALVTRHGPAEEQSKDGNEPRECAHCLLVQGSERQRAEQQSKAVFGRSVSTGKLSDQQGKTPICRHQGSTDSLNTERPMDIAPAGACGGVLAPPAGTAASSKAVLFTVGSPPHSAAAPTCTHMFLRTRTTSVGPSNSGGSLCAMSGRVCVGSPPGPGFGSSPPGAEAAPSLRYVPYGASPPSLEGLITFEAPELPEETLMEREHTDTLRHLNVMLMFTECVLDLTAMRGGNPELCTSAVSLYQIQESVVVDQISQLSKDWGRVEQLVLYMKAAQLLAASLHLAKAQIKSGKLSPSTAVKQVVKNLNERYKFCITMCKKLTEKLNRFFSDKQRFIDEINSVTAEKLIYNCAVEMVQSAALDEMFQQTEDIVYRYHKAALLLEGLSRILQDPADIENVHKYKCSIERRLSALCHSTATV"}
{"Structure (SMILES)": "Cc1cnc(Nc2ccc(C(=O)N3CCC(N4CCCC4)CC3)cc2)nc1-c1cc2ccccc2s1", "test": "binding, competition with immobilised ligand", "setting": "1 µM", "remaining binding [%]": 12}
{"Structure (SMILES)": "CN(c1nccc(-c2cnn3ncccc23)n1)C1CC1", "test": "binding", "setting": "1 µM", "remaining binding [%]": 100}
{"Structure (SMILES)": "COC(=O)Nc1nc2ccc(C(=O)c3ccccc3)cc2[nH]1", "test": "cell-free assay, competition with immobilised ligand", "setting": "10 µM", "remaining binding [%]": 30}
{"Structure (SMILES)": "COc1cc(-c2cn(C3CCc4c(F)cccc4N(CC(F)(F)F)C3=O)nn2)ccc1-n1cnc(C)c1 (stereo not shown)", "test": "cell-free assay, competition with immobilised ligand", "setting": "1 µM", "remaining binding [%]": 100}
{"Structure (SMILES)": "C[C@@H](c1ccc(-n2cnc3c(N)ncnc32)cc1)N1CCc2nn(C)c(Cc3ccccc3)c2C1=O", "test": "binding, competition with immobilised ligand", "setting": "0.1 µM", "remaining binding [%]": 70}
{"Structure (SMILES)": "COCCOc1nc(-c2ccc(Cl)nc2)nc2c1CN(C(=O)c1ncn3ccccc13)CC2", "test": "cell-free assay, competition with immobilised ligand", "setting": "0.1 µM", "remaining binding [%]": 100}
{"Structure (SMILES)": "O=C(c1ccc(Nc2ncc(Cl)c(-c3cc4ccccc4s3)n2)cc1)N1CCC(N2CCCC2)CC1", "test": "binding, competition with immobilised ligand", "setting": "1 µM", "remaining binding [%]": 35}
{"Structure (SMILES)": "CNCc1ccccc1-c1csc([C@H](C)Nc2nc(C)nc3cc(OC)c(OC)cc23)c1", "test": "cell-free assay, competition with immobilised ligand", "setting": "1 µM", "remaining binding [%]": 100}
{"Structure (SMILES)": "COc1ncc2cc3ccccc3nc2c1C#N", "test": "cell-free assay, competition with immobilised ligand", "setting": "5 µM", "remaining binding [%]": 100}
{"Structure (SMILES)": "C[C@@H]1CN(c2ccc3ncc(-c4ccc5[nH]nc(C6CC6)c5c4)n3n2)C[C@H](C)O1", "test": "binding, competition with immobilised ligand", "setting": "0.5 µM", "remaining binding [%]": 91}
{"Structure (SMILES)": "CS(=O)(=O)c1cc(C2(NC(=O)c3cncc4c3cnn4-c3ccc(F)cc3)CC2)ccn1", "test": "cell-free assay, competition with immobilised ligand", "setting": "1 µM", "remaining binding [%]": 92}
{"Structure (SMILES)": "COc1cnc(Nc2cccc(S(N)(=O)=O)c2)nc1N1CCN(c2ccccc2)C(=O)C1", "test": "binding, competition with immobilised ligand", "setting": "1 µM", "remaining binding [%]": 51}
{"Structure (SMILES)": "CN(CCCC(F)(F)F)c1nccc(-c2cnn3ncccc23)n1", "test": "binding", "setting": "1 µM", "remaining binding [%]": 96}
{"Structure (SMILES)": "COc1ccc2c(c1)O[C@H](c1ccc(OC)c(OC)c1)C[C@@H]2NC(=O)C1(c2ccc3c(c2)OC(F)(F)O3)CC1", "test": "cell-free assay, competition with immobilised ligand", "setting": "1 µM", "remaining binding [%]": 100}
{"Structure (SMILES)": "FC(F)(F)Oc1cccc(-c2cnc3ccc(-c4ccncc4)nn23)c1", "test": "binding, competition with immobilised ligand", "setting": "5 µM", "remaining binding [%]": 78}
{"Structure (SMILES)": "O=C(Nc1c[nH]nc1C(=O)NC1CCNCC1)c1cc(F)cc(F)c1", "test": "binding, competition with immobilised ligand", "setting": "1 µM", "remaining binding [%]": 99}
{"Structure (SMILES)": "N[C@@H]1CCN(c2nccc(-c3cnn4ncccc34)n2)C1", "test": "binding", "setting": "1 µM", "remaining binding [%]": 100}
{"Structure (SMILES)": "CC(C)(C)c1ccc(-c2nc(CBr)nn2-c2cccc(O)c2)cc1", "test": "cell-free assay, competition with immobilised ligand", "setting": "10 µM", "remaining binding [%]": 92}
{"Structure (SMILES)": "CCCOc1ccc([C@H]2[C@H](C(=O)O)[C@@H](c3ccc4c(c3)OCO4)CN2CC(=O)Nc2c(CC)cccc2CC)cc1", "test": "cell-free assay, competition with immobilised ligand", "setting": "1 µM", "remaining binding [%]": 55}
{"Structure (SMILES)": "c1cnn2ncc(-c3ccnc(N4CCC45COC5)n3)c2c1", "test": "binding", "setting": "1 µM", "remaining binding [%]": 59}
{"Structure (SMILES)": "CSc1cccnc1N1CCN(Cc2nc3ccccc3[nH]2)CC1", "test": "cell-free assay, competition with immobilised ligand", "setting": "1 µM", "remaining binding [%]": 94}
{"Structure (SMILES)": "Cc1cnn2ncc(-c3ccnc(N(C)C)n3)c2c1", "test": "binding", "setting": "1 µM", "remaining binding [%]": 92}
{"Structure (SMILES)": "Nc1ncc2c(n1)-c1c([nH]c3ccc(C#CC4CC4)cc13)CCCC2", "test": "binding, competition with immobilised ligand", "setting": "1 µM", "remaining binding [%]": 100}
{"Structure (SMILES)": "C[C@H]1CCN(c2nccc(-c3cnn4ncccc34)n2)C1", "test": "binding", "setting": "1 µM", "remaining binding [%]": 63}
{"Structure (SMILES)": "O=C(c1ccc(Nc2nccc(-c3cc4ccccc4s3)n2)cc1)N1CCC(N2CCCC2)CC1", "test": "binding, competition with immobilised ligand", "setting": "1 µM", "remaining binding [%]": 87}
